Where two headings read alike, the source gives them in different places.
Legend:
HCT116 = assay: MTS cytotoxicity assay, 72 h, HCT116; assay type: cell-based, human; details: Homo sapiens, HCT-116, 72 h, read-out: IC50 HCT116
In short: (§1)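 Human lines were kept at 37 °C, 5% CO2 in recommended medium plus 10% FCS, penicillin–streptomycin, 2 mM glutamine, 1 mM bicarbonate, 1 mM pyruvate and 20 mM HEPES, and were mycoplasma-tested biweekly. Cells were exposed to test compound for 72 h on a robotic screening platform, then read by MTS. DMSO-treated cells were the negative control. IC50 came from dose–response curves, mean of ≥6 replicates.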

Jurkat = assay: MTS cytotoxicity assay, 72 h, Jurkat; assay type: cell-based, human; details: Homo sapiens, Jurkat, read-out: IC50 Jurkat
In short: as §1

HCT116-p53 = assay: MTS cytotoxicity assay, 72 h, HCT116-p53; assay type: cell-based, human; details: Homo sapiens, read-out: IC50 HCT116-p53
In short: as §1

MRC-5 = assay: MTS cytotoxicity assay, 72 h, MRC-5 fibroblasts; assay type: cell-based, human; details: Homo sapiens, MRC5, 72 h, read-out: IC50 MRC-5
In short: as §1

[1] = test system: panel of human cell lines; assay: MTS cytotoxicity assay, statements over groups of cell lines of the panel; assay type: cell-based; details: for IC50: Homo sapiens; for IC50 / cytotoxicity in fibroblast cells: non-cancerous fibroblasts (BJ, MRC-5), stated together in the text
In short: as §1

CCRF-CEM = assay: MTS cytotoxicity assay, 72 h, CCRF-CEM; assay type: cell-based, human; details: Homo sapiens, CCRF-CEM, read-out: IC50 CCRF-CEM
In short: as §1

RAMOS = assay: MTS cytotoxicity assay, 72 h, RAMOS; assay type: cell-based, human; details: Homo sapiens, Ramos, read-out: IC50 RAMOS
In short: as §1

U2OS = assay: MTS cytotoxicity assay, 72 h, U2OS; assay type: cell-based, human; details: Homo sapiens, U2OS, read-out: IC50 U2OS
In short: as §1

BJ = assay: MTS cytotoxicity assay, 72 h, BJ fibroblasts; assay type: cell-based, human; details: Homo sapiens, BJ, read-out: IC50 BJ
In short: as §1

K562 = assay: MTS cytotoxicity assay, 72 h, K562; assay type: cell-based, human; details: Homo sapiens, K562, 72 h, read-out: IC50 K562
In short: as §1

A549 = assay: MTS cytotoxicity assay, 72 h, A549; assay type: cell-based, human; details: Homo sapiens, A549, 72 h, read-out: IC50 A549
In short: as §1

[2] = 72 h, read-out: IC50 across all tested cell lines
[3] = read-out: IC50 across multiple cancer lines

Row | SMILES | IC50 (HCT116) | IC50 (Jurkat) | IC50 (HCT116-p53) | IC50 (MRC-5) | IC50 [1, 2] | IC50 (CCRF-CEM) | IC50 (RAMOS) | IC50 (U2OS) | IC50 (BJ) | IC50 (K562) | IC50 (A549) | IC50 [1, 3] | IC50 / cytotoxicity in fibroblast cells [1]
1 | O=C(NCc1ccco1)C1CN(c2cc(-c3ccncc3)n[nH]c2=O)C1 [Compound 17, N-(furan-2-ylmethyl)-1-(3-oxo-6-(pyridin-4-yl)-2,3-dihydropyridazin-4-yl)azetidine-3-carboxamide] | > 50 µM | > 50 µM | > 50 µM | > 50 µM | > 50 µM | > 50 µM | > 50 µM | > 50 µM | > 50 µM | > 50 µM | > 50 µM |  | 
2 | O=C(Nc1ccccc1)C1CN(c2cc(-c3ccc(Cl)cc3)n[nH]c2=O)C1 [Compound 11, 1-(6-(4-chlorophenyl)-3-oxo-2,3-dihydropyridazin-4-yl)-N-phenylazetidine-3-carboxamide] | 38.9 µM | 33.2 µM | 37.9 µM | 26 µM |  | 23 µM | 10.4 µM | 26.9 µM | 34 µM | > 50 µM | 32 µM | 18 to 37 µM | 
3 | O=C(NCC(F)(F)F)C1CN(c2cc(-c3ccccc3)n[nH]c2=O)C1 [Compound 35, 1-(3-oxo-6-phenyl-2,3-dihydropyridazin-4-yl)-N-(2,2,2-trifluoroethyl)azetidine-3-carboxamide] | > 50 µM | > 50 µM | > 50 µM | > 50 µM | > 50 µM | > 50 µM | > 50 µM | > 50 µM | > 50 µM | > 50 µM | > 50 µM |  | 
4 | O=C(Nc1ccccc1)C1CN(c2cc(-c3ccc(F)cc3F)n[nH]c2=O)C1 [Compound 12, 1-(6-(2,4-difluorophenyl)-3-oxo-2,3-dihydropyridazin-4-yl)-N-phenylazetidine-3-carboxamide] | 37.1 µM | 33.9 µM | 32.8 µM | 16.6 µM |  | 18 µM | 16.8 µM | 16.2 µM | 28.9 µM | 31.8 µM | 36.3 µM | 18 to 37 µM | 
5 | O=C(c1ccncc1)C1CN(c2cc(-c3ccncc3)n[nH]c2=O)C1 [Compound 46, 4-(3-isonicotinoylazetidin-1-yl)-6-(pyridin-4-yl)pyridazin-3(2H)-one] | > 50 µM | 35.9 µM | > 50 µM | > 50 µM |  | 29 µM | > 50 µM | > 50 µM | > 50 µM | > 50 µM | > 50 µM |  | 
6 | O=C(NCc1ccco1)C1CN(c2cc(-c3ccccc3)n[nH]c2=O)C1 [Compound 18, N-(furan-2-ylmethyl)-1-(3-oxo-6-phenyl-2,3-dihydropyridazin-4-yl)azetidine-3-carboxamide] | > 50 µM | 19.2 µM | > 50 µM | > 50 µM |  | 30.2 µM | 41.2 µM | > 50 µM | > 50 µM | 30.4 µM | > 50 µM |  | 
7 | COC(=O)c1cncc(-c2cc(N3CC(C(=O)NCc4ccco4)C3)c(=O)[nH]n2)c1 [Compound 23, methyl 5-(5-(3-((furan-2-ylmethyl)carbamoyl)azetidin-1-yl)-6-oxo-1,6-dihydropyridazin-3-yl)nicotinate] | 8.83 µM | 5.15 µM | 12.7 µM | > 50 µM |  | 5.12 µM | 5.53 µM | 16.9 µM | > 50 µM | 7.4 µM | 42.1 µM |  | 
8 | O=C(C1CN(c2cc(-c3ccccc3)n[nH]c2=O)C1)N1CCN(c2ccccc2)CC1 [Compound 29, 6-phenyl-4-(3-(4-phenylpiperazine-1-carbonyl)azetidin-1-yl)pyridazin-3(2H)-one] | > 50 µM | > 50 µM | > 50 µM | > 50 µM |  | > 50 µM | > 50 µM | > 50 µM | > 50 µM | > 50 µM | > 50 µM |  | 
9 | O=C(NCC(F)(F)F)C1CN(c2cc(-c3cccc(F)c3)n[nH]c2=O)C1 [Compound 36, 1-(6-(3-fluorophenyl)-3-oxo-2,3-dihydropyridazin-4-yl)-N-(2,2,2-trifluoroethyl)azetidine-3-carboxamide] | > 50 µM | > 50 µM | > 50 µM | > 50 µM | > 50 µM | > 50 µM | > 50 µM | > 50 µM | > 50 µM | > 50 µM | > 50 µM |  | 
10 | O=C(NCC(F)(F)F)C1CN(c2cc(-c3ccncc3)n[nH]c2=O)C1 [Compound 34, 1-(3-oxo-6-(pyridin-4-yl)-2,3-dihydropyridazin-4-yl)-N-(2,2,2-trifluoroethyl)azetidine-3-carboxamide] | > 50 µM | > 50 µM | > 50 µM | > 50 µM | > 50 µM | > 50 µM | > 50 µM | > 50 µM | > 50 µM | > 50 µM | > 50 µM |  | 
11 | COc1ccc(-c2cc(N3CC(C(=O)Nc4ccccc4)C3)c(=O)[nH]n2)cc1 [Compound 10, 1-(6-(4-methoxyphenyl)-3-oxo-2,3-dihydropyridazin-4-yl)-N-phenylazetidine-3-carboxamide] | > 50 µM | 40.3 µM | > 50 µM | > 50 µM |  | 20.8 µM | 11 µM | > 50 µM | > 50 µM | > 50 µM | > 50 µM |  | 
12 | O=C(NCC(F)(F)F)C1CN(c2cc(-c3ccc(Cl)cc3)n[nH]c2=O)C1 [Compound 38, 1-(6-(4-chlorophenyl)-3-oxo-2,3-dihydropyridazin-4-yl)-N-(2,2,2-trifluoroethyl)azetidine-3-carboxamide] | > 50 µM | 44.9 µM | > 50 µM | > 50 µM |  | 29.9 µM | > 50 µM | > 50 µM | > 50 µM | > 50 µM | > 50 µM |  | No significant cytotoxicity
13 | O=C(NCC(F)(F)F)C1CN(c2cc(-c3ccc(F)cc3F)n[nH]c2=O)C1 [Compound 39, 1-(6-(2,4-difluorophenyl)-3-oxo-2,3-dihydropyridazin-4-yl)-N-(2,2,2-trifluoroethyl)azetidine-3-carboxamide] | > 50 µM | > 50 µM | > 50 µM | > 50 µM |  | 26.8 µM | > 50 µM | > 50 µM | > 50 µM | > 50 µM | > 50 µM |  | No significant cytotoxicity
14 | COc1ccc(-c2cc(N3CC(C(=O)NCc4ccco4)C3)c(=O)[nH]n2)cc1 [Compound 20, N-(furan-2-ylmethyl)-1-(6-(4-methoxyphenyl)-3-oxo-2,3-dihydropyridazin-4-yl)azetidine-3-carboxamide] | > 50 µM | 24.3 µM | > 50 µM | > 50 µM |  | > 50 µM | 19.7 µM | > 50 µM | > 50 µM | 38.7 µM | > 50 µM |  | 
15 | O=C(C1CN(c2cc(-c3ccncc3)n[nH]c2=O)C1)N1CCN(c2ccccc2)CC1 [Compound 28, 4-(3-(4-phenylpiperazine-1-carbonyl)azetidin-1-yl)-6-(pyridin-4-yl)pyridazin-3(2H)-one] | > 50 µM | > 50 µM | > 50 µM | > 50 µM |  | > 50 µM | > 50 µM | > 50 µM | > 50 µM | > 50 µM | > 50 µM |  | 
16 | O=C(NCc1ccco1)C1CN(c2cc(-c3ccc(Cl)cc3)n[nH]c2=O)C1 [Compound 21, 1-(6-(4-chlorophenyl)-3-oxo-2,3-dihydropyridazin-4-yl)-N-(furan-2-ylmethyl)azetidine-3-carboxamide] | > 50 µM | 30.5 µM | > 50 µM | > 50 µM |  | > 50 µM | 37.5 µM | > 50 µM | > 50 µM | > 50 µM | > 50 µM |  | 
17 | O=C(NCc1ccco1)C1CN(c2cc(-c3cccc(F)c3)n[nH]c2=O)C1 [Compound 19, 1-(6-(3-fluorophenyl)-3-oxo-2,3-dihydropyridazin-4-yl)-N-(furan-2-ylmethyl)azetidine-3-carboxamide] | > 50 µM | 25.1 µM | > 50 µM | > 50 µM |  | > 50 µM | 16.3 µM | > 50 µM | > 50 µM | > 50 µM | > 50 µM |  | 
